Columns and labels:
[1] = system: CB2; conditions: Fig. 2 and introduction; cited from earlier work
[2] = system: CB2R; conditions: CB2R-mediated gastrointestinal assays; cited from earlier work
[3] = system: P-ERK 1/2 expression in HL-60 cells selectively expressing CB2R; conditions: cited from earlier work
[4] = target: CB2R (Mus musculus, UniProt P47936); test: Radioligand binding, CB2R, [3H]-CP-55,940 competition in mouse spleen homogenate
[5] = target: CB1R (Mus musculus, UniProt P47746); test: Radioligand binding, CB1R, [3H]-CP-55,940 competition in mouse brain
[6] = system: P-ERK 1/2 expression in HL-60 cells selectively expressing CB2R; test: P-ERK 1/2 expression; type: cell-based, human
Outline: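 HL-60 cells grown at 37 °C, 5% CO2, in RPMI 1640 with 10% heat-inactivated FBS, 25 mM HEPES, 2.5 mM pyruvate and gentamicin, and used at 80% confluency. Compounds were given in medium with 1% DMSO for 15 min, with or without 75 nM AM630 added 5 min before. Lysates (HEPES pH 7.9, 4 °C) were western-blotted for P-ERK1/2. Values are % of vehicle, five separate experiments, ±SEM.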

Sequence of CB1R (P47746 whole entry): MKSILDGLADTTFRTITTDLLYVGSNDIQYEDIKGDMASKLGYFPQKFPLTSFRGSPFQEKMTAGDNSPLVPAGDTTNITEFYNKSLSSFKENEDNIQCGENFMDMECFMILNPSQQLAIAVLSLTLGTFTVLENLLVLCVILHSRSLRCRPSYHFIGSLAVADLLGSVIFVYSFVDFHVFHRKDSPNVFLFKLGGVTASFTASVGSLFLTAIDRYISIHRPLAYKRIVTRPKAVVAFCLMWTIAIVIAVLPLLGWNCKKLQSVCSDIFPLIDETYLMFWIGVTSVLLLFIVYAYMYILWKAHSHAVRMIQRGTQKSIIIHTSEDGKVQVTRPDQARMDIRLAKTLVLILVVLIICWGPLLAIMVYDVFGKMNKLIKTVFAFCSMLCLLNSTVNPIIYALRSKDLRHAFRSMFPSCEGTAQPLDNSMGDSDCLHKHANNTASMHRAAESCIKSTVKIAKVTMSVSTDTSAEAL
Sequence of CB2R (Mus musculus, UniProt P47936) (P47936 whole entry): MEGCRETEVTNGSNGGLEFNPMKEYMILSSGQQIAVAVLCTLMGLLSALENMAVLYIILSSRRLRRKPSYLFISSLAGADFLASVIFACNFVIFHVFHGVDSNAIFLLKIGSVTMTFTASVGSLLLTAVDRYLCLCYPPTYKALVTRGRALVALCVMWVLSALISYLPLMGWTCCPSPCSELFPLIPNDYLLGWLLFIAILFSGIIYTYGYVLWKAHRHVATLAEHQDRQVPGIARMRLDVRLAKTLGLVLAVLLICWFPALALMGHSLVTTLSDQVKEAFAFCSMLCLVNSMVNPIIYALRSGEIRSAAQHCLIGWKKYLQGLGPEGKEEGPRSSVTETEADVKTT

Row | Molecule | Ki [4] [µM] | Ki [5] [µM] | also measured
1 | 5-(4-chloro-3-methylphenyl)-1-(4-methylbenzyl)-N-fenchyl-1H-pyrazole-3-carboxamide [Compound 1] | – | – | selectivity ratio KiCB1/KiCB2 of SR144528 [1]: > 600; in vivo CB2R antagonist activity [2]: remarkable in vivo CB2R antagonist activity
2 | Cc1ccc2c(c1)Cc1c(C(=O)NN3CCCCC3)nn(-c3ccc(Cl)cc3Cl)c1-2 [Compound 2, 1-(2,4-dichlorophenyl)-6-methyl-N-(piperidin-1-yl)-1,4-dihydroindeno[1,2-c]pyrazole-3-carboxamide] | – | – | CB2 intrinsic activity in vitro [3]: CB2 agonist activity in vitro
3 | Cc1cc2c(cc1Cl)-c1c(c(C(=O)NC3CC4CCC3(C)C4(C)C)nn1-c1ccc(Cl)cc1Cl)C2 (stereo not drawn) [Compound 6, N-Bornyl-7-chloro-1-(2,4-dichlorophenyl)-6-methyl-1,4-dihydroindeno[1,2-c]pyrazole-3-carboxamide] | 0.474 ± 0.025 | 2.67 ± 0.167 | –
4 | Cc1cc2c(cc1Cl)-c1c(c(C(=O)NC3CC(C)CCC3C(C)C)nn1-c1ccc(Cl)cc1Cl)C2 (stereo not drawn) [Compound 9, N-Menthyl-7-chloro-1-(2,4-Dichlorophenyl)-6-methyl-1,4-dihydroindeno[1,2-c]pyrazole-3-carboxamide] | 3.1 ± 0.283 | 1.25 ± 0.359 | –
5 | Cc1cc2c(cc1Cl)-c1c(c(C(=O)NC34CC5CC(CC(C5)C3)C4)nn1-c1ccc(Cl)cc1Cl)C2 [Compound 10, N-Adamant-1-yl-7-chloro-1-(2,4-dichlorophenyl)-6-methyl-1,4-dihydroindeno[1,2-c]pyrazole-3-carboxamide] | 0.425 ± 0.095 | 1.3 ± 0.347 | –
6 | Cc1cc2c(cc1Cl)-c1c(c(C(=O)NC3C4CC5CC(C4)CC3C5)nn1-c1ccc(Cl)cc1Cl)C2 (stereo not drawn) [Compound 11, N-Adamant-2-yl-7-chloro-1-(2,4-dichlorophenyl)-6-methyl-1,4-dihydroindeno[1,2-c]pyrazole-3-carboxamide] | 0.275 ± 0.025 | 4.62 ± 0.857 | –
7 | Cc1cc2c(cc1Cl)-c1c(c(C(=O)N[C@H]3CC[C@H](C)CC3)nn1-c1ccc(Cl)cc1Cl)C2 [Compound 14, Trans-N-(4-Methylcyclohexyl)-7-chloro-1-(2,4-dichlorophenyl)-6-meth-yl-1,4-dihydroindeno[1,2-c]pyrazole-3-carboxamide] | 0.325 ± 0.053 | > 5 | –
8 | Cc1cc2c(cc1Cl)-c1c(c(C(=O)NC3CCCCCC3)nn1-c1ccc(Cl)cc1Cl)C2 [Compound 16, N-Cycloheptyl-7-chloro-1-(2,4-dichlorophenyl)-6-methyl-1,4-dihydroindeno[1,2-c]pyrazole-3-carboxamide] | 1.53 ± 1.24 | 3.75 ± 1.25 | –
9 | Cc1cc2c(cc1Cl)-c1c(c(C(=O)Nc3cccc4ccccc34)nn1-c1ccc(Cl)cc1Cl)C2 [Compound 18, N-(Naphthalen-1-yl)-7-chloro-1-(2,4-dichlorophenyl)-6-methyl-1,4-dihydroindeno[1,2-c]pyrazole-3-carboxamide] | 1.13 ± 0.125 | > 5 | –
10 | Cc1cc2c(cc1Cl)-c1c(c(C(=O)NC(C)c3cccc4ccccc34)nn1-c1ccc(Cl)cc1Cl)C2 (stereo not drawn) [Compound 19, N-(1-(1-Naphthyl)ethyl)-7-chloro-1-(2,4-dichlorophenyl)-6-methyl-1,4-dihydroindeno[1,2-c]pyrazole-3-carboxamide] | 2.4 ± 0.4 | > 5 | –
11 | Cc1cc2c(cc1Cl)Cc1c(C(=O)NC34CC5CC(CC(C5)C3)C4)nn(-c3ccc(Cl)cc3Cl)c1-2 [Compound 24, N-Adamant-1-yl-6-chloro-1-(2,4-dichlorophenyl)-7-methyl-1,4-dihydroindeno[1,2-c]pyrazole-3-carboxamide] | 1.35 ± 0.813 | 4.75 ± 0.02 | –
12 | Cc1c(C(=O)c2cccc3ccccc23)c2cccc3c2n1[C@H](CN1CCOCC1)CO3 [WIN 55,212-2] | – | – | P-ERK 1/2 expression, percentage of increment versus vehicle ([6]; 75 nM (dose of maximum effect), 15 min exposure): +83.2 ± 18.9%; Effect on P-ERK 1/2 expression after 5 min pre-treatment with CB2 antagonist AM630 ([6]; AM630 75 nM, agonist at dose of maximum effect, 15 min): counteracted; P-ERK 1/2 expression in treated HL-60 cells versus vehicle ([6]; western blot, 15 min exposure): significant increase

— publication PMC3406267 (The Open Medicinal Chemistry Journal, 2012)
